# A selection: hits, their analogues and other compounds. The true share with any hit is near 1.3%.
# JMJD2C inh: human JMJD2C demethylase inhibition; GST-JMJD2C(1-420) H3K9me3 demethylation, DELFIA europium; inhibition, % at 2.35 µM; 0.069% of 330,000 active; AID 2099;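 active = more than half of a compound's replicate wells show inhibition beyond 50%, single wells judged on their own value; inconclusive = some, but no more than half, of replicates pass 50% inhibition; inactive = no replicate passes 50% inhibition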;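 note: signal counts dimethyl H3K9 product captured on neutravidin plate; 0% = median of DMSO wells and 100% = 0.3 times that DMSO median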
# NR2E3 ag-1: agonists of human nuclear receptor NR2E3 | GST-NR2E3/biotin-RetCOR TR-FRET, 1536-well | Q9Y5X4 | inhibition of corepressor binding, % at 4.78 µM | AID 2300 | 0.12% of 320,000 active;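 active = percent inhibition above the cutoff of mean plus 3 SD of all tested compounds, set per screening campaign, cut at about 20% in these data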;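 note: 0% = DMSO wells and 100% = biotin wells as full block of FRET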
# Target sequence (Q9Y5X4 whole entry, looked up): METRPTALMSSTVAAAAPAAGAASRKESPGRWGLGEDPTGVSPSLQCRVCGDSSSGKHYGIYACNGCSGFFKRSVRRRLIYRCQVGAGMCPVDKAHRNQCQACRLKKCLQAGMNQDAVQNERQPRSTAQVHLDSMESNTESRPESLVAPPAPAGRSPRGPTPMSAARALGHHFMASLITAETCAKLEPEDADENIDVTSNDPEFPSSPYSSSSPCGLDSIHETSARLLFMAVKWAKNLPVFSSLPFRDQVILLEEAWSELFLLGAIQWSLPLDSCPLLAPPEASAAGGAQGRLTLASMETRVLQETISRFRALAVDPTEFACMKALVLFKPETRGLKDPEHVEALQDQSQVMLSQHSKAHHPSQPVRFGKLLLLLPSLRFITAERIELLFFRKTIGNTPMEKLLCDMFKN
#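 Test system: GST-NR2E3 and biotin-RetCOR proteins | Quantity: 1.35 nM GST-tagged NR2E3 final | Medium: Tris pH 7.5 | Also added: 7 nM biotin-RetCOR | Dosing: Compound at 4.8 µM, single dose | Timing: 5 h at 4 °C | Detection: Time-resolved FRET | Read-out basis: Percent inhibition | Benchmarks: Biotin wells as high control, 0.6% DMSO wells as low control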
# EP2 modulator: EP2 receptor (human) modulation; EP2-expressing cells, cAMP HTRF FRET, PGE2 co-stimulation; P43116; 0.83% of 260,000 active; induction, % at 25 µM;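 active = compounds whose cAMP rise, as percent of the full-agonist control response, exceeds 60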;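 note: rat C6 glioma line stably carrying human EP2 under a CMV promoter; the protocol text gives 20 µM as final concentration; 100% = response of wells given 1 µM PGE2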
# Target sequence (P43116 whole entry, looked up): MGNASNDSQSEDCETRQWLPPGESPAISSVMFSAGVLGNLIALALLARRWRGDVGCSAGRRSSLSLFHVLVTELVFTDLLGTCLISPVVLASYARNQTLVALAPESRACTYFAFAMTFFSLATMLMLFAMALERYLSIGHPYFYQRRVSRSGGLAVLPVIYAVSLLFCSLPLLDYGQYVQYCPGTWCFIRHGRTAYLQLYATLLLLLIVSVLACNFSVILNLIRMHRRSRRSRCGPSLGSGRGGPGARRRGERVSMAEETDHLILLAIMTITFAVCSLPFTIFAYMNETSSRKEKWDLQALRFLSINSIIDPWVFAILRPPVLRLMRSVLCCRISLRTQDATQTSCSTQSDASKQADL
# NR2E3 ag-2: human photoreceptor-specific nuclear receptor agonism | inhibition of corepressor binding, % at 3.98 µM | Q9Y5X4 | 0.35% of 360,000 active | CHO-S Gal4-NCOR/VP16-NR2E3 two-hybrid, luciferase;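 active = inhibition above the mean of all tested compounds plus 3 SD, cut at about 70% in these data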;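 note: 0% = DMSO with NR2E3 transfected cells and 100% = cells lacking NR2E3 construct; higher means lower luciferase signal from less NR2E3 corepressor binding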
# Furin inh: human furin inhibition. 0.061% of 220,000 active. P09958. AID 463115. purified furin, fluorogenic substrate cleavage. inhibition, % at 20 µM or 30 µM; in the data active = inhibition above about 25%
# PGE2 EP2 inh: EP2 receptor (human) inhibition | C6 glioma cells expressing human EP2, cAMP TR-FRET; cells stimulated with saturating PGE2 | inhibition, % at 25 µM | 0.52% of 260,000 active;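 active = percent inhibition above 40 after rounding to a whole number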;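 note: rat C6 glioma host cells with rolipram phosphodiesterase inhibitor present; the protocol text gives 20 µM as final concentration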
# EP2 confirm: EP2 receptor cAMP induction, counter-screens negative | 47% of 1,300 active | shares compounds with EP2 modulator | C6 glioma EP2 cells, cAMP HTRF induction; plus low (about EC15) PGE2 agonist | calls only at 20 µM (by protocol);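 active = cAMP induction above 50% in the main assay while under 30% in all four parallel counter assays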;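 note: rat C6 glioma cells stably expressing human EP2 receptor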
# NR2E3 ag confirm-1: confirmation of human NR2E3 nuclear receptor agonists | shares compounds with NR2E3 ag-1 | cell-free NR2E3 corepressor release, TR-FRET, 5 h | activation (reported as inhibition), % at 3.98 µM | 39% of 360 active | AID 2379; in the data active = activation above about 20%
# PPARg-NCOR2 ag: counter-screen for NR2E3 agonists: human PPARgamma-NCOR2 interaction agonists | 45% of 360 active | TR-FRET PPARg-NCOR2 coregulator interaction, biochemical | inhibition, % at 3.98 µM | shares compounds with NR2E3 ag-1 | AID 504787; in the data active = inhibition above about 20%;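 note: 0% = DMSO vehicle and 100% = wells without protein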
# NR2E3 ag confirm-2: confirmation of human NR2E3 agonists | inhibition, % at 3.98 µM | 51% of 2,300 active | CHO-S mammalian two-hybrid NR2E3-NCOR, luciferase luminescence | shares compounds with NR2E3 ag-2 | AID 624378;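 active = average inhibition above a cutoff equal to the mean inhibition of all tested compounds plus one SD, cut at about 70% in these data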;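 note: 0% = DMSO in NR2E3 cells and 100% = DMSO in cells lacking NR2E3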
# VP16 counter: counter-screen for NR2E3 agonists: GAL4-VP16 reporter inhibitors | inhibition, % at 3.98 µM | shares compounds with NR2E3 ag-2 | CHO-S GAL4-VP16 luciferase reporter, luminescence | 29% of 2,300 active;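 active = mean inhibition above a cutoff equal to the average over all tested compounds plus one standard deviation, cut at about 70% in these data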;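 note: luciferase from a UAS reporter driven by GAL4-VP16 transactivation; 0% = DMSO with VP16-transfected cells and 100% = DMSO with cells lacking VP16; higher means less reporter light so more repression of VP16 activity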
# Numbers without * were called inactive; i = inactive; ? = inconclusive; nt = no result given; ! = repeats disagree.
SMILES,JMJD2C inh,NR2E3 ag-1,EP2 modulator,NR2E3 ag-2,Furin inh,PGE2 EP2 inh,NR2E3 ag confirm-1,PPARg-NCOR2 ag,others
Cc1ccc2nc(-c3ccccn3)c(Nc3ccccc3C)n2c1,-14,-5,67*,94*,3,10,nt,nt,EP2 confirm=i;NR2E3 ag confirm-2=34;VP16 counter=-39
O=C(c1ccn[nH]1)N1CCn2c(CO)nnc2C1,nt,nt,-12,nt,nt,nt,nt,nt,
COCCCN(C(=O)c1ccccc1)c1nc(-c2cc(OC)ccc2OC)cs1,nt,nt,57,nt,nt,5,nt,nt,
Cc1onc(-c2c(F)cccc2Cl)c1C(=O)Nc1nnc(C(F)(F)F)s1,-2,23*,nt,92*,nt,nt,20*,-11,NR2E3 ag confirm-2=96*;VP16 counter=77*
O=c1[nH][nH]c(-c2ccccc2)c1C=Nc1ccc(OC(F)(F)F)cc1,2,-1,-14,67,-13,3,nt,nt,NR2E3 ag confirm-2=34;VP16 counter=0
CC(C)Cn1c(N)c(C(=O)COC(=O)CC23CC4CC(CC(C4)C2)C3)c(=O)n(C)c1=O,8,3,-6,94*,-15,35,nt,nt,NR2E3 ag confirm-2=93*;VP16 counter=76*
COC(=O)c1sccc1NC(=O)c1cc2c(s1)CCCC2,4,2,54,-76,3,nt,nt,nt,EP2 confirm=i
BrC(=C\c1ccccc1)/C=N/n1cnnc1,-6,nt,-59,52,-20,25,nt,nt,NR2E3 ag confirm-2=27;VP16 counter=28
CCCCc1nc(SCCOC)c2c(=O)n(C)c(=O)n(C)c2n1,-12,0,59,-29,-20,6,nt,nt,EP2 confirm=i
O=C(NCc1nc(-c2ccncc2)n[nH]1)c1cc(F)cc(F)c1,nt,nt,15,nt,nt,8,nt,nt,
COc1cnc(-c2ccccc2)nc1Oc1cccc(C)c1,-1,-3,28,16,-11,5,nt,nt,
COCCNC(=O)c1cc(-c2ccccn2)nc2ccc(S(=O)(=O)N3CCC(C)CC3)cc12,-4,20*,nt,10,nt,nt,-9,7,
O=[N+]([O-])c1nn(-c2ccc3c(c2)OCCO3)n(O)c1=NCCCO,5,-2,6,15,2,12,nt,nt,
Cc1ccn2c(Nc3ccccc3C)c(-c3ccccn3)nc2c1,-26,1,66*,97*,-25,14,nt,nt,EP2 confirm=i;NR2E3 ag confirm-2=44;VP16 counter=8
COc1ccc(C=NNC(=S)NC23CC4CC(CC(C4)C2)C3)cc1OC,nt,nt,nt,64,nt,nt,nt,nt,NR2E3 ag confirm-2=2;VP16 counter=12
CCc1oc2ccccc2c1C(=O)c1cc(Br)c(O)c(Br)c1,?,38*,68*!,92*,-2,10,31*,45*,EP2 confirm=i;NR2E3 ag confirm-2=98*;VP16 counter=79*
COCCn1c(N)c(C(=O)NCC2CCCO2)c2nc3ccccc3nc21 (stereo unspecified),33,36*,-13,-7,-41,20,-3,6,
COc1cccc2cc(C(=O)C3=C(O)C(=O)N(c4cc(C)on4)C3c3cccs3)oc12 (stereo unspecified),-1,33*,nt,-10,nt,nt,36*,42*,
CC(=NNC(=S)N1CC2CCC(CC2)C1)c1cnccn1,nt,nt,nt,76*,nt,nt,nt,nt,NR2E3 ag confirm-2=-20;VP16 counter=-26
CC[C@H](C)C(=O)O[C@H]1C[C@@H](C)C=C2C=C[C@H](C)[C@H](CC[C@@H]3C[C@@H](O)CC(=O)O3)[C@H]21,-9,2,33,24,-8,10,nt,nt,EP2 confirm=i;NR2E3 ag confirm-2=48;VP16 counter=19
COCC(=O)Oc1cc(-c2ccc(C)cc2C)c(OC(=O)COC)c(-c2ccc(C)cc2C)c1,nt,nt,nt,69,nt,nt,nt,nt,NR2E3 ag confirm-2=24;VP16 counter=8
COc1cc(C2C(C(=O)c3cc4ccccc4o3)=C(O)C(=O)N2c2cc(C)on2)cc(OC)c1OC (stereo unspecified),15,30*,nt,-6,nt,nt,35*,34*,
COCCN1CCN(C(=O)c2ccc3nc(Cc4ccc(OC)c(OC)c4)oc3c2)CC1,8,4,nt,70,nt,nt,nt,nt,NR2E3 ag confirm-2=45;VP16 counter=56
CCOC(=O)c1c(NC(=O)CSc2nnnn2CC)sc(C)c1C,1,-1,60,-18,-6,18,nt,nt,EP2 confirm=i
Cc1cccc(-n2ncc3c(N(C)C4CCCCC4)ncnc32)c1,8,-1,-1,73*,-35,13,nt,nt,NR2E3 ag confirm-2=46;VP16 counter=44
SMILES,JMJD2C inh,NR2E3 ag-1,EP2 modulator,NR2E3 ag-2,Furin inh,PGE2 EP2 inh,NR2E3 ag confirm-1,PPARg-NCOR2 ag,others
O=C(NCc1cccnc1)/C(=C\c1ccc(-c2ccc(Br)cc2)o1)S(=O)(=O)c1ccccc1,-4,4,8,93*,-9,7,nt,nt,NR2E3 ag confirm-2=43;VP16 counter=11
Cc1ccccc1Nc1c(-c2ccccn2)nc2ccccn12,-8,-2,66*,76*,-13,9,nt,nt,EP2 confirm=i;NR2E3 ag confirm-2=35;VP16 counter=2
COc1cccc(NC(=O)CSc2nc(C3CC3)nc3ccccc23)c1,-13,-3,nt,32,nt,nt,nt,nt,
CCN(CC)S(=O)(=O)c1ccc(N2CCN(c3ccccc3OC)CC2)c(N)c1,-3,2,nt,105*,nt,nt,nt,nt,NR2E3 ag confirm-2=93*;VP16 counter=74*
CC1(C(=O)Nc2ccc(Cl)c(Cl)c2)CCN1C(=O)Cc1ccc(-c2ccccc2)cc1 (stereo unspecified),nt,nt,nt,68,nt,nt,nt,nt,NR2E3 ag confirm-2=93*;VP16 counter=73*
Cc1nnc(Sc2cc(NCCCO)c([N+](=O)[O-])c3nonc23)s1,-3,nt,-47,-30,-15,13,nt,nt,
COc1ccc(C(c2c(C)[nH]n(-c3ccccc3)c2=O)c2c(C)[nH]n(-c3ccccc3)c2=O)cc1OC,-9,30*,-14,-16,-2,16,-12,39*,
Cc1cccc(C(=O)OCC(=O)c2c(N)n(CC(C)C)c(=O)n(C)c2=O)c1[N+](=O)[O-],0,0,nt,50,nt,nt,nt,nt,NR2E3 ag confirm-2=40;VP16 counter=45
CCc1cc(OCCCSc2nc(C)cc(=O)[nH]2)ccc1Cl,-1,3,37,56,-11,8,nt,nt,NR2E3 ag confirm-2=76*;VP16 counter=43
CC(=O)OCCCCCCCCCCC[N+]1(C)CCCCC1,3,2,2,-31,-11,6,nt,nt,
Cc1ccc(C)n1-n1c(C)nc2scc(-c3cccs3)c2c1=O,-4,-1,55,3,-18,2,nt,nt,EP2 confirm=i
CN(C)S(=O)(=O)N1CCC(Oc2cccc(C(=O)NC3CCCCC3)c2)CC1,-2,-3,nt,48,nt,nt,nt,nt,NR2E3 ag confirm-2=24;VP16 counter=42
CC(=O)Nc1cc2nn(-c3ccccc3)nc2cc1Cl,-4,-4,0,-116,-16,10,nt,nt,

# Screening results from PubChem BioAssay.
